The results in this text go back to article PMC4944838 (Molecular cell, 2013).

One test deals with T1, Rad4-BRCT1,2 (Schizosaccharomyces pombe, UniProt P32372).
T1 sequence (P32372 1-186 limits assumed): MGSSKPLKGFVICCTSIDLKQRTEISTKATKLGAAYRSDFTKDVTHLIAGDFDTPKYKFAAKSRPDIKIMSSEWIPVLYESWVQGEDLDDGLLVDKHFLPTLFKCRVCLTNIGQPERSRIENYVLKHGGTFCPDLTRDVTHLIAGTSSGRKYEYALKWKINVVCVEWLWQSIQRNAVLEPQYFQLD
The test is described as follows: Co-crystallisation with Rad4-BRCT1,2. Type of test: binding, S. pombe. The following applies: co-crystal X-ray structure. In outline:
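S. pombe Rad4 BRCT1,2 construct expressed in E. coli and purified by affinity tags and conventional column chromatography. Crystals of protein and complexes grown by hanging-drop vapour diffusion. Diffraction data collected from single crystals on a home source or synchrotron. Structures phased by molecular replacement and refined.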

Test [1] addresses Rad4-BRCT1,2 (BRCT1,2 segment of S. pombe Rad4^TopBP1) (S. pombe) (UniProt P32372). The test can be described thus: fluorescence polarisation. (Polarisation of emitted light reports the rotation of a fluorescent probe.)
Test [2] has as its target Rad4-BRCT1,2 K56E (S. pombe) (UniProt P32372). The test is described as follows: fluorescence polarisation.
The target in test [3] is Rad4-BRCT1,2 K151E (S. pombe) (UniProt P32372). The test is described as follows: fluorescence polarisation.
For test [4], the target named is Rad4-BRCT3,4 (BRCT3,4 segment of S. pombe Rad4^TopBP1) (S. pombe) (UniProt P32372). The test can be described thus: fluorescence polarisation.
Sequence of Rad4-BRCT3,4 (BRCT3,4 segment of S. pombe Rad4^TopBP1) (S. pombe) (P32372 291-494): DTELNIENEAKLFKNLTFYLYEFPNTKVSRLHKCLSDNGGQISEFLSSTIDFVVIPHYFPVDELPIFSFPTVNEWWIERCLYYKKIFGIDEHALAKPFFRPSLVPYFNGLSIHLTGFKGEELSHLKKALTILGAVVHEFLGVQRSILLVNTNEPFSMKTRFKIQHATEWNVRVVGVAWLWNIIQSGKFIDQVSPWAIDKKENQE
In the next test the target is T2, Rad4-BRCT1,2 K151E (S. pombe, UniProt P32372 1-186, K151E).
T2 sequence: T1 sequence (P32372 1-186 limits assumed) with K151E
The test is described as follows: fluorescence polarisation.

A further test deals with T3, Rad4-BRCT1,2 K56E (S. pombe, UniProt P32372 1-186, K56E).
T3 sequence: T1 sequence (P32372 1-186 limits assumed) with K56E
The test can be described thus: fluorescence polarisation.

Substitutions are numbered along the chain they refer to. Where no end group is shown, it is not given here. [ ]: non-standard residue; d: D form. pT = C[C@@H](OP(=O)(O)O)[C@H](N)C(=O)O

As to 184 – Val Pro Glu pThr Val – 188, the “site occupancy in co-crystal structure with Rad4-BRCT1,2 (in words)” value on Rad4-BRCT1,2 is listed as “peptide molecules bound to both BRCT domains”. With “232 – Val Glu Ser pThr Pro – 236 [Crb2 phosphopeptide (residues 229-241)]”, the “site occupancy in co-crystal structure with Rad4-BRCT1,2 (in words)” value on Rad4-BRCT1,2 is given as “only the BRCT2 site was occupied”. “Crb2 peptide phosphorylated on both Thr215 and Thr235 (fluorescence polarisation)” displayed a dissociation constant Kd in test [1] of 1970 nM. This counts as single-digit micromolar. For “Crb2-pThr187 phosphopeptide, fluorescently labelled”, the Kd in test [2] came out at 2200 nM; in test [1], 500 nM; in test [3], 400 nM.

As for “Rad9 C-terminal tail peptide phosphorylated on Ser423”, in test [4], the dissociation constant (Kd) turned out to be 8.6 µM. The same measure, in the same setting: next, “Rad9 C-terminal tail peptide phosphorylated on Thr412”: 1.9 µM; “Rad9 C-terminal tail peptide phosphorylated on Thr412 and Ser423”: 6.4 µM. With RVES[pT]PPAFLP (also: fluorescein label, site not given here) [Crb2-pThr235 phosphopeptide, fluorescently labelled], the values for the Kd in the test with Rad4-BRCT1,2 K151E and with Rad4-BRCT1,2 K56E were 59 µM and 11.7 µM, respectively.

A word on the Kd: it is the constant that tells how readily two partners part at equilibrium. The low end stands for a tighter complex, the high end for a looser complex.
